Screening results deposited in PubChem by Johns Hopkins Ion Channel Center.
KCNK3 inh = human KCNK3 channel inhibition, primary screen; O14649; 0.84% of 340,000 active; B-score at 10 µM; AID 602410; CHO-KCNK3 thallium flux, FluxOR fluorescence; stronger effect = lower value;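 active = B-score under library mean minus 4 SD, starting fluorescence ratio at most library mean plus 5 SD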;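 also: more negative B-score means stronger inhibition of thallium flux through KCNK3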
Target sequence (O14649 whole entry, looked up): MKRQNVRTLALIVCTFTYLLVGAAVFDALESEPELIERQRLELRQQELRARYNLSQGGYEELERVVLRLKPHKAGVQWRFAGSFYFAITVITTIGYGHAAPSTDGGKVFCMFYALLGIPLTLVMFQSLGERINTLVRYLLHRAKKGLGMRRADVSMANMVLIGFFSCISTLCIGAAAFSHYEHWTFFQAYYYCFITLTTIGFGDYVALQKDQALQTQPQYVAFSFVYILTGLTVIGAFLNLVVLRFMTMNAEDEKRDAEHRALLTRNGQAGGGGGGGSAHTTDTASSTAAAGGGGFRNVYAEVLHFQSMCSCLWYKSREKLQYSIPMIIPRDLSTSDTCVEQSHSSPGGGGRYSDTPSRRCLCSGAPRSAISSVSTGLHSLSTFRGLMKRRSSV
KCNQ1 act = potentiators or activators of human KCNQ1 potassium channel. P51787. CHO-K1 KCNQ1, thallium flux FluxOR fluorescence; stronger effect = higher value. B-score at 10 µM. 0.35% of 310,000 active;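 active = fluorescence ratio B-score, a plate-corrected score, at least three library SD, with initial intensity B-score within 5 SD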
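Schedule – 37 °C overnight plating, 90-min dark dye load, 20-min compound pretreatment · System – stable KCNQ1 CHO-K1 line · Probe or stimulus – thallium- and potassium-containing depolarizing buffer · Measured by – kinetic FluxOR fluorescence, 10 s baseline plus 110 s post-stimulus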
KCNQ1 inh = human KCNQ1 channel inhibition | CHO-K1 KCNQ1, FluxOR thallium flux fluorescence; stronger effect = higher value | B-score at 10 µM | 1.3% of 310,000 active;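 active = compounds whose thallium flux B-score, printed positive for inhibition, exceeds three library SD while starting fluorescence stays within three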;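 also: channel opened by potassium depolarization with thallium stimulus after 20 min compound exposure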
hERG protect = shields human hERG channel from block by proarrhythmic agents; 0.51% of 310,000 active; activation (rescue from dofetilide block), less the hit threshold, % at 10 µM; AID 1511; Q12809; CHO-hERG, FluxOR thallium flux, dofetilide IC70 present;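 active = activation above the mean of controls blocked by dofetilide plus 5 SD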;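 also: thallium influx through hERG after potassium depolarization seen as dye fluorescence rise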
KCNK9 block = inhibitors of human KCNK9 two-pore domain potassium channel. AID 488922. B-score at 10 µM. 1.2% of 310,000 active. HEK293 KCNK9, FluxOR thallium flux fluorescence; stronger effect = lower value. Q9NPC2;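 active = ratio B-score over 3 SD below the library mean, with starting fluorescence within 5 SD of its mean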;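 also: negative B-score means less thallium flux so channel inhibition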
Target sequence (Q9NPC2 whole entry, looked up, the tested form may be a part): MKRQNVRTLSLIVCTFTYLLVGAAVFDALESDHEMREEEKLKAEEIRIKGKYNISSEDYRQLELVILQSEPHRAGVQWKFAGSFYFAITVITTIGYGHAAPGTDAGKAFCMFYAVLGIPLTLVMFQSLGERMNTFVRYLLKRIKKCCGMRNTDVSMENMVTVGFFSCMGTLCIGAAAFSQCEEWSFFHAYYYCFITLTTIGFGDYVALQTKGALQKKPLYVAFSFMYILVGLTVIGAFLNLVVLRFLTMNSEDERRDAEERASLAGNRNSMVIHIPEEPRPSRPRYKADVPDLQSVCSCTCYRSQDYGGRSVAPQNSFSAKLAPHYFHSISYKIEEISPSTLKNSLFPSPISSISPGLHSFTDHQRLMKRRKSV
KCNQ1 block val = reconfirmed blocker of the human KCNQ1 potassium channel | shares compounds with KCNQ1 inh | KCNQ1 cell line, FluxOR thallium flux fluorescence | inhibition, % at 10 µM | 93% of 1,600 active | AID 588353;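 active = primary screen active, with duplicate mean exceeding buffer control mean plus 3 SD of buffer wells, cut at about 28% in these data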
CHO KCNQ1 ctr = activity in parental CHO cells lacking KCNQ1. AID 588366. shares compounds with KCNQ1 inh. fluorescence ratio (Tl flux) at 10 µM. parental CHO-K1, FluxOR thallium flux fluorescence ratio; stronger effect = lower value; zero means no signal rise above baseline. 21% of 1,600 active;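 active = mean of duplicate thallium-flux fluorescence ratios in parental host cells more than 5 SD below the buffer control mean, cut at about 0.38 in these data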;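 also: ratio is peak minus minimum fluorescence divided by baseline fluorescence; actives read low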
KCNQ1 ephys val = human KCNQ1 inhibition validated by electrophysiology. 20% of 490 active. calls only at 10 µM. KCNQ1-CHO cells, automated patch clamp current. shares compounds with KCNQ1 inh;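 active = KCNQ1 current drop exceeding 3 SD of negative control wells, seen in both duplicate runs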;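 also: steady state current during a 2 s step from -80 to +40 mV; negative values mean current inhibition and positive values mean potentiation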
KCNQ2 inh = selectivity of KCNQ1 inhibitors: inhibition of rat KCNQ2 channel | shares compounds with KCNQ1 inh | KCNQ2 cells, FluxOR thallium flux fluorescence | inhibition, % at 10 µM | 71% of 1,600 active | AID 651746;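 active = mean percent inhibition of the KCNQ2 thallium signal more than 5 SD above the buffer-only control wells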;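 also: KCNQ2 expressed in CHO cells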
KCNQ1 KCNE1 spec = selectivity of KCNQ1 inhibitors: inhibition of human KCNQ1/KCNE1 channel. inhibition, % at 10 µM. 77% of 1,600 active. AID 652147. shares compounds with KCNQ1 inh. KCNQ1/KCNE1 cells, FluxOR thallium flux fluorescence;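 active = mean percent inhibition of duplicate wells above the buffer-only control mean plus 3 SD of those controls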
A number is an active result; 0 = inactive; - = no result shown; + = active, no number. In the library only some 3.1% were active in any assay of this set; here they are far more common.

SMILES | KCNK3 inh | KCNQ1 act | KCNQ1 inh | hERG protect | KCNK9 block | KCNQ1 block val | CHO KCNQ1 ctr | KCNQ2 inh | KCNQ1 KCNE1 spec | others
COc1ccc(S(=O)(=O)N2CCN(c3c(C)cccc3C)CC2)cc1OC | 0 | 0 | 8 | 0 | 0 | 99 | 0.36 | 110% | 92%
O=C1CCN(S(=O)(=O)c2cc(C(F)(F)F)ccc2Cl)CC1 | 0 | - | - | - | - | - | - | - | -
COc1cccc(C2C(=O)N(C3CCCCC3)CC(=O)N2Cc2ccc(F)cc2)c1 (stereo unspecified) | 0 | 0 | 6 | 0 | 0 | 54 | 0 | 93% | 42%
Cc1ccc(-c2nnc(N3CCC(C)CC3)c3ccccc23)cc1C | 0 | 0 | 12 | 0 | 0 | 164 | 0.31 | 114% | +
COc1ccc(C)cc1NC(=O)CCCN1C(=S)NC(C)(C)CC1C (stereo unspecified) | 0 | 0 | 6 | 0 | 0 | 0 | 0 | 0 | 0
ClCc1nc2ccccc2n1Cc1ccccc1 | 0 | 0 | 7 | 0 | 0 | 0 | 0 | 83.7% | 0
COc1ccc(N=c2cc(-c3ccc(OC)cc3)oc3ccccc23)cc1 | 0 | 0 | 12 | 0 | 0 | 147 | 0.36 | 0 | +
O=C(COc1coc(CN2CCN(c3ccc(F)cc3)CC2)cc1=O)NCC1CCCO1 (stereo unspecified) | 0 | 0 | 0 | 0 | 0 | - | - | - | -
Cc1ccc(Cl)c2c(N=Nc3ccccc3)c(O)[nH]c12 | 0 | 0 | 6 | 0 | 0 | 148 | 0.29 | 0 | 0
O=C(CCCN1CCOCC1)c1ccc2c(c1)OCCO2 | 0 | 0 | 0 | 0 | 0 | - | - | - | -
CCN(CC(=O)Nc1ccc2c(c1)OCCO2)C(=O)c1cc(=O)[nH]c2ccccc12 | 0 | 0 | 0 | 0 | 0 | - | - | - | -
COc1ccccc1C(=O)NCCC(=O)N1CCCCC1 | 0 | 0 | 0 | 0 | 0 | - | - | - | -
CC(=O)Nc1sc(C)c(C)c1C(=O)OCC(=O)Nc1ccccc1 | 0 | - | - | - | - | - | - | - | -
CCOC(=O)C1=C(C)N(CCCC(=O)O)C(=O)NC1c1cc2ccccc2c2ccccc12 (stereo unspecified) | - | 0 | 0 | 0 | 0 | - | - | - | -
CCN(CC)CCN(C(=O)c1ccc2c(c1)OCCO2)c1nc2cc3c(cc2s1)OCO3 | 0 | 0 | 7 | 0 | 0 | 50.5 | 0 | 81.3% | 84.5%
Cc1cc(OCc2cc(C(=O)N3CCC(Oc4cccnc4)CC3)no2)cc(C)c1Cl | 0 | 0 | 13 | 0 | 0 | 148 | 0.37 | 124% | +
CN1C(=O)CSc2ccc(NC(=O)Nc3ccccn3)cc21 | 0 | 0 | 0 | 0 | 0 | - | - | - | -
CCc1cc(C(c2ccc(F)cc2)N2CCOCC2)c(NC(=O)c2ccccc2)s1 (stereo unspecified) | 0 | 0 | 10 | 0 | 0 | 100.0 | 0.366 | 99.3% | 154.5%
Cc1cc(S(=O)(=O)N2CCN(c3ccccc3C)CC2)ccc1F | -9.8 | 0 | 11 | 0 | 0 | 168 | 0.35 | 0 | 0
O=c1[nH]c(=O)n(-c2ccc(F)cc2)c2c1C(C(F)(F)F)(C(F)(F)F)N=C(c1ccc(F)cc1)N2 | 0 | 0 | 6 | 0 | 0 | 57 | 0 | 64% | 0
CCCCC(=O)Nc1ccc(C(N)=O)cc1 | 0 | 0 | 0 | 0 | 0 | - | - | - | -
Cc1nccn1CC(=O)c1ccc(O)c(O)c1 | 0 | - | - | - | - | - | - | - | -
c1ccc(-c2csc3ncnc(N4CCN(Cc5ccc6c(c5)OCO6)CC4)c23)cc1 | 0 | 0 | 6 | 0 | 0 | 110 | 0 | 113% | 116% | KCNQ1 ephys val=0
O=C(c1cc(-c2cccs2)nn1-c1ccccc1)N1CCN(S(=O)(=O)c2ccccc2)CC1 | 0 | 0 | 7 | 0 | 0 | 59.5 | 0 | 91.3% | 99.5%
O=[N+]([O-])c1cc(Br)c(Nc2ccccc2)c([N+](=O)[O-])c1 | 0 | 0 | 0 | 0 | 0 | - | - | - | -
SMILES | KCNK3 inh | KCNQ1 act | KCNQ1 inh | hERG protect | KCNK9 block | KCNQ1 block val | CHO KCNQ1 ctr | KCNQ2 inh | KCNQ1 KCNE1 spec | others
CCOc1ccc(C(=O)Nc2nnn(CC)n2)cc1 | 0 | 0 | 0 | 0 | 0 | - | - | - | -
CN(CCOc1ccc(Cl)cc1)C(=O)c1cccc(S(=O)(=O)N2CCN(c3ccc(F)cc3)CC2)c1 | 0 | - | - | - | - | - | - | - | -
O=C(OCC1OC2C(Oc3nc(=O)ccn32)C1O)c1ccccc1 (stereo unspecified) | 0 | 0 | 0 | 0 | 0 | - | - | - | -
CCOc1ccc(NC(=O)CCC(=O)Nc2cc(OC)c(NC(=O)c3ccco3)cc2OC)cc1 | 0 | 0 | 0 | 0 | 0 | - | - | - | -
O=C(NCCOc1ccc(F)cc1)c1ccccc1SCc1ccccc1 | 0 | 0 | 7 | 0 | 0 | 102.0 | 0 | 106.0% | 169.0% | KCNQ1 ephys val=+
CCN(CC)c1nc(-c2ccccc2)ncc1S(=O)(=O)c1ccc(C)cc1 | 0 | 0 | 6 | 0 | 0 | 84 | 0 | 80% | 130%
O=C(c1cc(-c2ccccc2)nn1-c1ccccc1)N1CCN(S(=O)(=O)c2ccc(F)cc2)CC1 | 0 | 0 | 6 | 0 | 0 | 57.0 | 0 | 81.3% | 37.0%
CN1CCC(CC(C(=O)N2CCCC2)(c2ccccc2)c2ccccc2)C1 (stereo unspecified) | 0 | - | - | - | - | - | - | - | -
CC(C)Cn1c(N)c(C(=O)COC(=O)c2cc(-c3ccco3)nc3ccccc23)c(=O)n(C)c1=O | 0 | 0 | 0 | 0 | 0 | - | - | - | -
Cc1ccc(NC(=S)Nc2ccc(OC(F)F)c(Cl)c2)cc1F | 0 | 0 | 14 | 0 | 0 | 88.5 | 0 | 0 | 0 | KCNQ1 ephys val=0
CCOC(=O)C1=C(C)N(C)C(C)=C(C(=O)OCC)C1c1ccc(C(=O)OC)cc1 | 0 | 0 | 6 | 0 | 0 | 105.5 | 0.303 | 114.7% | 151.0%
CCOC(=O)C1CCN(Cc2cccc(OCc3ccccc3)c2)CC1 | 0 | 0 | 0 | 0 | 0 | - | - | - | -
O=C(C1COc2ccccc2O1)N1CCN(Cc2ccc(Br)cc2F)CC1 (stereo unspecified) | 0 | 0 | 8 | 0 | 0 | 60.5 | 0 | 107.7% | 80.0%
COc1ccc(NC(=O)c2ccc(CN3CCN(c4ccccc4)CC3)cc2)cc1 | 0 | 0 | 6 | 0 | 0 | 0 | 0 | 0 | 0
CC(C)C(=O)NC(=S)Nc1ccc(S(=O)(=O)N(C)Cc2ccccc2)cc1 | 0 | 0 | 11 | 0 | 0 | 117.0 | 0 | 104.0% | 195.5% | KCNQ1 ephys val=0
Cc1ccccc1OCC(=O)NC(=S)Nc1ccc(Br)c(C)n1 | 0 | 0 | 0 | 0 | 0 | - | - | - | -
CN(C)C1=NC[C@H](Cc2ccccc2)N1CC1CCCC1 | 0 | - | - | - | - | - | - | - | -
C=CCn1c(SCc2csc(C)n2)nc2sc3c(c2c1=O)CCCCC3 | 0 | 0 | 0 | 0 | 0 | - | - | - | -
